# Reference: ChEMBL document CHEMBL1641444, “Synthesis and evaluation of 6-[1-(2-[(18)F]fluoro-3-pyridyl)-5-methyl-1H-1,2,3-triazol-4-yl]quinoline for positron emission tomography imaging of the metabotropic glutamate receptor type 1 in brain” (Bioorg Med Chem, 2011)
# How the values were obtained:
# [1] = Octanol-sodium phosphate buffer partition coefficient, log D of the compound at pH 7.4; assay type: physicochemical
# In short: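 [¹⁸F]7a (radiochemical purity 100%, about 150,000 cpm) was mixed with n-octanol (3.0 g) and 0.1 M sodium phosphate buffer pH 7.40 (3.0 g). The mix was vortexed for 3 min at room temperature, then centrifuged at 3500 rpm for 5 min. Assays were run in triplicate.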
# [2] = Ratio of drug uptake in Sprague-Dawley rat cerebellum to medulla at 17 MBq, iv after 10 to 15 mins by small-animal PET; settings: in vivo
# [3] = tested on: Hippocampus; test: Biodistribution in hippocampus of Sprague-Dawley rat at 17 MBq, iv after 5 mins by dissection method; assay type: ADME, organism-based; settings: in vivo
# In short: (§1)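 The [18F]ligand was given to rats as a saline solution (average 17 MBq, about 0.11 nmol) via the tail vein. Three rats per time point were killed by cervical dislocation at 5, 15 and 30 min. Dissected tissues were gamma-counted with decay correction, and results are expressed as % injected dose per gram of wet tissue.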
# [4] = Biodistribution in whole brain of Sprague-Dawley rat at 17 MBq, iv after 15 mins by dissection method; assay type: ADME, organism-based; settings: in vivo, 0.25 h
# In short: (§2)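 [¹⁸F]7a in saline (average 17 MBq/200 µL, 0.11 nmol) was given by tail vein. Rats were killed by cervical dislocation at 5, 15 or 30 min, with three rats per time point. Tissue radioactivity was measured by gamma counting, decay-corrected and expressed as %ID per gram of wet tissue.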
# [5] = tested on: Kidney; test: Biodistribution in kidney of Sprague-Dawley rat at 17 MBq, iv after 30 mins by dissection method; assay type: ADME, organism-based; settings: in vivo, 0.5 h; in short: as §1
# [6] = tested on: Striatum; test: Biodistribution in striatum of Sprague-Dawley rat at 17 MBq, iv after 30 mins by dissection method; assay type: ADME, organism-based; settings: in vivo, 0.5 h; in short: as §2
# [7] = tested on: Cerebral cortex; test: Biodistribution in cerebral cortex of Sprague-Dawley rat at 17 MBq, iv after 5 mins by dissection method; assay type: ADME, organism-based; settings: in vivo; in short: as §1
# [8] = Biodistribution in whole brain of Sprague-Dawley rat at 17 MBq, iv after 5 mins by dissection method; assay type: ADME, organism-based; settings: in vivo; in short: as §2
# [9] = Biodistribution in pons-medulla of Sprague-Dawley rat at 17 MBq, iv after 30 mins by dissection method; assay type: ADME, organism-based; settings: in vivo, 0.5 h; in short: as §2
# [10] = tested on: Hippocampus; test: Biodistribution in hippocampus of Sprague-Dawley rat at 17 MBq, iv after 15 mins by dissection method; assay type: ADME, organism-based; settings: in vivo, 0.25 h; in short: as §1
# [11] = tested on: Cerebellum; test: Biodistribution in cerebellum of Sprague-Dawley rat at 17 MBq, iv after 15 mins by dissection method; assay type: ADME, organism-based; settings: in vivo, 0.25 h; in short: as §1
# [12] = tested on: Pancreas; test: Biodistribution in pancreas of Sprague-Dawley rat at 17 MBq, iv after 5 mins by dissection method; assay type: ADME, organism-based; settings: in vivo; in short: as §2
# [13] = Metabolic stability in plasma of ddy mouse assessed as reduction of parent compound level at 3.7 MBq, iv after 30 mins by HPLC analysis; design: scale not given: the % may be the effect or the level left; settings: 0.5 h
# [14] = tested on: Cerebellum (Mus musculus); test: Metabolic stability in cerebellum of mouse assessed as reduction of parent compound level at 3.7 MBq, iv after 30 mins by HPLC analysis; design: scale not given: the % may be the effect or the level left; settings: in vivo, 0.5 h
# [15] = Metabolic stability in plasma of ddy mouse assessed as reduction of parent compound level at 3.7 MBq, iv after 5 mins by HPLC analysis; design: scale not given: the % may be the effect or the level left
# [16] = tested on: Cerebellum; test: Biodistribution in cerebellum of Sprague-Dawley rat at 17 MBq, iv after 30 mins by dissection method; assay type: ADME, organism-based; settings: in vivo, 0.5 h; in short: as §1
# [17] = tested on: Heart; test: Biodistribution in heart of Sprague-Dawley rat at 17 MBq, iv after 5 mins by dissection method; assay type: ADME, organism-based; settings: in vivo; in short: as §1
# [18] = tested on: Lung; test: Biodistribution in lung of Sprague-Dawley rat at 17 MBq, iv after 15 mins by dissection method; assay type: ADME, organism-based; settings: in vivo, 0.25 h; in short: as §2
# [19] = Biodistribution in small intestine of Sprague-Dawley rat at 17 MBq, iv after 30 mins by dissection method; assay type: ADME, organism-based; settings: in vivo, 0.5 h; in short: as §2
# [20] = tested on: Thalamus; test: Biodistribution in thalamus of Sprague-Dawley rat at 17 MBq, iv after 15 mins by dissection method; assay type: ADME, organism-based; settings: in vivo, 0.25 h; in short: as §2
# [21] = tested on: Thalamus; test: Biodistribution in thalamus of Sprague-Dawley rat at 17 MBq, iv after 5 mins by dissection method; assay type: ADME, organism-based; settings: in vivo; in short: as §2
# [22] = tested on: Heart; test: Biodistribution in heart of Sprague-Dawley rat at 17 MBq, iv after 15 mins by dissection method; assay type: ADME, organism-based; settings: in vivo, 0.25 h; in short: as §1
# [23] = Ratio of drug uptake in Sprague-Dawley rat cerebral cortex to medulla at 17 MBq, iv after 10 to 15 mins by small-animal PET; settings: in vivo
# [24] = tested on: Spleen; test: Biodistribution in spleen of Sprague-Dawley rat at 17 MBq, iv after 15 mins by dissection method; assay type: ADME, organism-based; settings: in vivo, 0.25 h; in short: as §2
smiles,measurement,setting,value
Cc1c(-c2ccc3ncccc3c2)nnn1-c1cccnc1[18F],logD,[1],2.53
same,Ratio,[2],3.73
same,Drug uptake,[3],0.58 % ID/g
same,Drug uptake,[4],0.23 % ID/g
same,Drug uptake,[5],0.39 % ID/g
same,Drug uptake,[6],0.11 % ID/g
same,Drug uptake,[7],0.44 % ID/g
same,Drug uptake,[8],0.52 % ID/g
same,Drug uptake,[9],0.13 % ID/g
same,Drug uptake,[10],0.22 % ID/g
same,Drug uptake,[11],0.54 % ID/g
same,Drug uptake,[12],0.75 % ID/g
same,Stability,[13],4%
same,Stability,[14],67%
same,Stability,[15],57%
same,Drug uptake,[16],0.2 % ID/g
same,Drug uptake,[17],0.47 % ID/g
same,Drug uptake,[18],0.31 % ID/g
same,Drug uptake,[19],1.74 % ID/g
same,Drug uptake,[20],0.29 % ID/g
same,Drug uptake,[21],0.73 % ID/g
same,Drug uptake,[22],0.24 % ID/g
same,Ratio,[23],1.31
same,Drug uptake,[24],0.25 % ID/g
